Measured values taken from ChEMBL document CHEMBL1221211, “Synthesis enables identification of the cellular target of leucascandrolide A and neopeltolide” (Nat Chem Biol, 2008).
Active and inactive are the calls of the source. The rule behind the calls is not given here.

What was measured:
Saccharomyces cerevisiae [1] = test: Antifungal activity against Saccharomyces cerevisiae W303-1A in glucose agar media at 0.5 ug after 2 to 3 days by disk diffusion method; conditions: read-out: DIZ
Saccharomyces cerevisiae [2] = test: Inhibition of cellular respiration in Saccharomyces cerevisiae W303-1A assessed as level of cytochrome b at 10 uM in presence of inhibitor; format: functional, organism-based
HCT-116 [3] = test: Inhibition of cell proliferation in human HCT116 cells in after 48 hrs; format: functional; conditions: HCT-116, 48 h
Saccharomyces cerevisiae [4] = test: Antifungal activity against Saccharomyces cerevisiae W303-1A harboring snf6 deficient mutant gene in galactose agar media at 50 uM after 24 hrs by spectrophotometry; format: functional, organism-based
HCT-116 [5] = test: Induction of cell cycle arrest in human HCT116 assessed as accumulation at G1-phase at 100 uM after 24 hrs by FACS analysis; format: functional
[6] = (§1) Inhibition of bc1 complex in human A549 cells assessed as reduction in ATP production in presence of 10 mM of 2-DG; format: cell-based
Outline: (§2)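 A549 cells seeded at 2500 cells/well, left 4 h, then given graded compound with or without 10 mM 2-deoxyglucose for 30 min; duplicate wells; ATP by luciferase luminescence, converted to nmol/cell via ATP standard curve; expressed as % of vehicle; IC50 from ATP decrease.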

Saccharomyces cerevisiae [7] = test: Antifungal activity against Saccharomyces cerevisiae W303-1A harboring snf4 deficient mutant gene in galactose agar media at 50 uM after 24 hrs by spectrophotometry; format: functional, organism-based
HCT-116 [8] = test: Induction of cell cycle arrest in human HCT116 assessed as accumulation at G2/M-phase at 100 uM after 24 hrs by FACS analysis; format: functional
Saccharomyces cerevisiae [9] = test: Antifungal activity against Saccharomyces cerevisiae W303-1A in glucose agar media at 1 ug […] by disk diffusion method; format: functional; conditions: read-out: DIZ
Outline: (§3)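 W303-1A grown to saturation in YPD at RT, diluted 10-fold, spread onto YPD (2% glucose) or YPGly (3% v/v glycerol) agar; compound in 20 μl water applied to paper discs placed on agar; plates incubated 2–3 days at 30°C; growth-inhibition zone diameter read.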

Saccharomyces cerevisiae [10] = test: Inhibition of Saccharomyces cerevisiae NADH oxidase at 10 nM
A549 [11] = test: Inhibition of cell proliferation in human A549 cells in after 48 hrs; format: functional; conditions: A549, 48 h
HCT-116 [12] = test: Effect on cellular respiration in human HCT116 cells assessed as increase in NADH level at 2.5 uM by fluorescence assay; format: functional
Outline: (§4)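 HCT116 cells seeded at 200 000 per collagen-coated dish, grown 41 h at 37°C, fresh medium 30–60 min; NADH autofluorescence by spinning-disk confocal microscopy (ex 350 ± 25, em 457 ± 25 nm) every 30 s at 37°C, baseline then 4 min after compound; % change from average initial vs post-addition fluorescence.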

Saccharomyces cerevisiae [13] = test: Antifungal activity against Saccharomyces cerevisiae W303-1A in galactose agar media at 50 uM after 24 hrs by spectrophotometry; format: functional, organism-based
PC-3 [14] = test: Inhibition of cell proliferation in human PC3 cells in after 48 hrs; format: functional; conditions: PC-3, 48 h
[15] = Inhibition of bovine Cytochrome b-c1 complex; parameters: species or system Bos taurus
Outline: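 Bovine heart mitochondrial bc1 complex purified (DEAE wash 150 mM NaCl, 150–400 mM NaCl gradient), diluted to 0.686 mg/ml in 50 mM phosphate pH 7.5, 300 mM NaCl, 0.1 g/l dodecyl maltoside; activity assayed in 40 mM potassium phosphate pH 7.4, 0.5 mM EDTA by monitoring reduction of equine cytochrome c; dose-response.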

Saccharomyces cerevisiae [16] = test: Antifungal activity against Saccharomyces cerevisiae W303-1A harboring rvs161 deficient mutant gene supersensitive strain in galactose agar media at 50 uM after 24 hrs by spectrophotometry; format: functional, organism-based
[17] = Inhibition of Saccharomyces cerevisiae Cytochrome b-c1 complex
Saccharomyces cerevisiae [18] = test: Antifungal activity against Saccharomyces cerevisiae petite strain in glucose agar media at 0.5 ug […] by disk diffusion method; format: functional; conditions: read-out: DIZ
Outline: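 Petite (ρ0) W303-1A made by ethidium bromide (25 μg/ml) treatment in minimal glucose medium, regrown drug-free, identified as white colonies failing to grow on YPGly. Saturated YPD culture diluted 10-fold, spread on glucose agar; compound in 20 μl water on paper discs; 2–3 days at 30°C; zone of inhibition read.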

HCT-116 [19] = test: Induction of cell cycle arrest in human HCT116 assessed as accumulation at S-phase at 100 uM after 24 hrs by FACS analysis; format: functional; conditions: HCT-116, 24 h
A549 [20] = test: Inhibition of bc1 complex in human A549 cells assessed as reduction in ATP production; format: cell-based
Outline: as §2

143B [21] = test: Inhibition of bc1 complex in human 143B cells assessed as reduction in ATP production in presence of […] of CCCP; format: cell-based
Saccharomyces cerevisiae [22] = test: Effect on NADH dehydrogenase in respiratory chain of Saccharomyces cerevisiae W303-1A mitochondria at […]
Saccharomyces cerevisiae [23] = test: Antifungal activity against Saccharomyces cerevisiae W303-1A in glycerol agar media at 1 ug […] by disk diffusion method; format: functional; conditions: read-out: DIZ
Outline: as §3

Saccharomyces cerevisiae [24] = test: Antifungal activity against Saccharomyces cerevisiae W303-1A harboring atg11 deficient mutant gene in galactose agar media at 50 uM after 24 hrs by spectrophotometry; format: functional, organism-based
143B [25] = test: Inhibition of bc1 complex in human 143B cells assessed as reduction in oxygen uptake at 25 nM in presence of […] of CCCP; format: cell-based
Outline: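 143B cells (4 × 10^6 per aliquot) in serum-free medium in stirred respirometer chamber at 37°C; O2 consumption by oxygen electrode; compound added dose-wise, then CCCP uncoupler added to test whether respiration returns.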

Saccharomyces cerevisiae [26] = test: Antifungal activity against Saccharomyces cerevisiae W303-1A harboring kcs1 deficient mutant gene in galactose agar media at 50 uM after 24 hrs by spectrophotometry; format: functional, organism-based
[27] = biological target: T1, Succinate dehydrogenase [ubiquinone] cytochrome b small subunit, mitochondrial (Saccharomyces cerevisiae) (UniProt P37298); test: Effect on succinate:ubiquinone oxidoreductase activity of respiratory chain in Saccharomyces cerevisiae W303-1A mitochondria at […]
T1 sequence (whole entry): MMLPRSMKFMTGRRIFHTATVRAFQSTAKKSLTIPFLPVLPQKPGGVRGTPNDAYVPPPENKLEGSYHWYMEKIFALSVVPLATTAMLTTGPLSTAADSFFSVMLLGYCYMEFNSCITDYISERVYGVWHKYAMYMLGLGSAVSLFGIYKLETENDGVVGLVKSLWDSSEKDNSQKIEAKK

HCT-116 [28] = test: Effect on cellular respiration in human HCT116 cells assessed as increase in NADH level at 0.5 uM by fluorescence assay; format: functional, cell-based
Outline: as §4

Saccharomyces cerevisiae [29] = test: Effect on cytochrome c oxidase activity of respiratory chain in Saccharomyces cerevisiae W303-1A mitochondria at […]
A549 [30] = test: as §1; format: cell-based
Outline: as §2

DU-145 = test: Cytotoxicity against human DU145 cells; format: functional
Malme-3M = test: Cytotoxicity against human MALME-3M cells; format: functional
SK-OV-3 = test: Cytotoxicity against human SKOV3 cells; format: functional
OVCAR-8 = test: Cytotoxicity against human OVCAR8 cells; format: functional
CAKI-1 = test: Cytotoxicity against human Caki1 cells; format: functional
PC-3 [31] = test: Cytotoxicity against human PC3 cells; format: functional
A549 [32] = test: Cytotoxicity against human A549 cells; format: functional
MCF7 = test: Cytotoxicity against human MCF7 cells; format: functional
SF-268 = test: Cytotoxicity against human SF268 cells; format: functional
M14 = test: Cytotoxicity against human M14 cells; format: functional
K562 = test: Cytotoxicity against human K562 cells; format: functional
NCI/ADR-RES = test: Cytotoxicity against human NCI/ADR-RES cells; format: functional
HCT-116 [33] = test: Induction of cell cycle arrest in human HCT116 assessed as accumulation at G1-phase at 10 uM after 24 hrs by FACS analysis; format: functional
786-0 = test: Cytotoxicity against human 786-0 cells; format: functional
SK-MEL-5 = test: Cytotoxicity against human SK-MEL-5 […]; format: functional
NCI-H226 = test: Cytotoxicity against human NCI-H226 cells; format: functional
HCT-116 [34] = test: Cytotoxicity against human HCT116 cells; format: functional
HCT-116 [35] = test: Induction of cell cycle arrest in human HCT116 assessed as accumulation at G2/M-phase at 10 uM after 24 hrs by FACS analysis; format: functional
HCT-116 [36] = test: Induction of cell cycle arrest in human HCT116 assessed as accumulation at S-phase at 10 uM after 24 hrs by FACS analysis; format: functional

`C[C@@H]1C[C@@H]([C@H](O)CC2CC(=O)NC(=O)C2)C(=O)[C@@H](C)C1` [CYCLOHEXIMIDE] showed a zone of inhibition at 0.5 µg/disc (Saccharomyces cerevisiae [1]) of 30 mm.

With `CCCCC[C@H]1C[C@@H]2CCC[C@@H](C[C@@H](OC)C[C@@H]3C[C@@H](OC(=O)/C=C\CCc4coc(/C=C\CNC(=O)OC)n4)C[C@H](CC(=O)O1)O3)O2` the inhibition (Saccharomyces cerevisiae [2]) was “Active”, the GI50 (HCT-116 [3]) was 0.3 nM and the Activity (Saccharomyces cerevisiae [4]) was “Active”. The Activity (HCT-116 [5]) was 61%, the IC50 [6] was 2.6 nM and the Activity (Saccharomyces cerevisiae [7]) was “Active”. The Activity (HCT-116 [8]) was 6%, the zone of inhibition at 1 µg/disc (Saccharomyces cerevisiae [9]) was 25 mm and the inhibition (Saccharomyces cerevisiae [10]) was “Active”. The GI50 (A549 [11]) was 0.8 nM, the Activity (HCT-116 [12]) was 40% and the Activity (Saccharomyces cerevisiae [13]) was “Active”. For the same compound, the GI50 (PC-3 [14]) was 0.8 nM, the IC50 [15] was 6 nM and the Activity (Saccharomyces cerevisiae [16]) was “Active”. It also gave an IC50 [17] of 1.8 nM, a zone of inhibition at 0.5 µg/disc (Saccharomyces cerevisiae [18]) of 21 mm and an inhibition at 100 µM (HCT-116 [19]) of 27%. The inhibition (A549 [20]) was “inactive”, the inhibition (143B [21]) was “Dose-dependent effect” and the Activity (Saccharomyces cerevisiae [22]) was “inactive”. The zone of inhibition at 1 µg/disc (Saccharomyces cerevisiae [23]) was 36 mm, the Activity (Saccharomyces cerevisiae [24]) was “Active” and the inhibition (143B [25]) was “Active”. The Activity (Saccharomyces cerevisiae [26]) was “Active”, the Activity [27] was “inactive” and the Activity (HCT-116 [28]) was “Active”. The Activity (Saccharomyces cerevisiae [29]) was “inactive”.

For `CCC[C@@H]1C[C@H](OC)C[C@H](C)C[C@@H]2C[C@@H](OC(=O)/C=C\CCc3coc(/C=C\CNC(=O)OC)n3)C[C@H](CC(=O)O1)O2` [NEOPELTOLIDE], the GI50 (HCT-116 [3]) was 0.5 nM, the IC50 [6] was 1.3 nM and the zone of inhibition at 1 µg/disc (Saccharomyces cerevisiae [9]) was 33 mm. For the same compound, the GI50 (A549 [11]) was 0.5 nM, the GI50 (PC-3 [14]) was 0.3 nM and the IC50 [15] was 2 nM. The IC50 [17] was 0.6 nM, the inhibition (A549 [20]) was “inactive” and the Activity (Saccharomyces cerevisiae [22]) was “inactive”. For the same compound, the zone of inhibition at 1 µg/disc (Saccharomyces cerevisiae [23]) was 46 mm, the Activity [27] was “inactive” and the Activity (Saccharomyces cerevisiae [29]) was “inactive”.

With `CC(=O)O[C@H]1C(=O)[C@@]2(C)[C@H]([C@H](OC(=O)c3ccccc3)[C@]3(O)C[C@H](OC(=O)[C@H](O)[C@@H](NC(=O)c4ccccc4)c4ccccc4)C(C)=C1C3(C)C)[C@]1(OC(C)=O)CO[C@@H]1C[C@@H]2O` the inhibition (A549 [30]) was “inactive”.

Work on `COC(=O)NC/C=C\c1nc(CC/C=C\C(=O)O[C@@H]2C[C@H]3C[C@H](OC)C[C@H]4O[C@@H](CC[C@@H]4C)C[C@H](/C=C/CC(C)C)OC(=O)C[C@@H](C2)O3)co1` yielded a GI50 (DU-145) of 670 nM, a GI50 (Malme-3M) of 670 nM and a GI50 (SK-OV-3) of 670 nM. The GI50 (OVCAR-8) was 280 nM, the GI50 (CAKI-1) was 670 nM and the GI50 (PC-3 [31]) was 280 nM. It also gave a GI50 (A549 [32]) of 670 nM, a GI50 (MCF7) of 280 nM and a GI50 (SF-268) of 280 nM. It also gave a GI50 (M14) of 280 nM, a GI50 (K562) of 280 nM and a GI50 (NCI/ADR-RES) of 670 nM. It also gave an Activity (HCT-116 [33]) of 71%, a GI50 (786-0) of 280 nM and a GI50 (SK-MEL-5) of 670 nM. It also gave a GI50 (NCI-H226) of 280 nM, a GI50 (HCT-116 [34]) of 670 nM and an Activity (HCT-116 [35]) of 8%. For the same compound, the Activity (HCT-116 [36]) was 17%.
